Runt-CBFb FRET: inhibitors of RUNX1 Runt–CBFb binding, primary screen, biochemical, FRET, Cerulean-Runt, Venus-CBFb, uHTS. Runt-related transcription factor 1 (Homo sapiens) + Core-binding factor subunit beta …. AID 1496, 2009. hit rate 0.46% among 220,000. Cerulean-Runt/Venus-CBFb FRET ratio 530/480, 1 h. inhibition, % at 20 µM;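 active = inhibition over about 50% at 20 µM in the single-dose screen, limit read from the data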
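Reagent – Venus-CBFb binding partner, 100 nM · Assay system – Cerulean-tagged RUNX1 Runt domain (FRET donor) fusion protein · Input – 100 nM per protein · Incubation – two 1 h room-temperature incubations shielded from light · Measured by – FRET fluorescence · Medium – Tris buffer pH 7.5 with salts and BSA · Benchmarks – unlabeled CBFb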
AI-2 QS mod: Vibrio harveyi AI-2 quorum sensing modulators, primary screen, JMH597 strain, luminescence/OD600 ratio. hit rate 0.4% among 300,000. Vibrio harveyi JMH597 AI-2 luminescence/OD600 ratio, 9 h; hits give low values; strain lacks LuxN and CqsS sensors; 0 = neutral-control median. activity change, % at 7.5 µM; in the data active = activity change below about -75%, passing the limit was not always enough; inconclusive = no clear call, values can overlap the other calls;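 also: luminescence divided by OD600 gain over 9 h not by final OD600 alone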
proKLK7 act: proKLK7 zymogen activators, primary screen, biochemical, fluorescence intensity; Kallikrein-7 (Homo sapiens), P49862; activation, % at 7 µM; purified proKLK7, EDANS-DABCYL substrate fluorescence; 100% is mature enzyme control, 0% vehicle; hit rate 0.9% among 370,000;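 active = activation above the mean of all tested compounds plus 3 SD, computed per campaign excluding outliers beyond control limits, cut at about 13% in these data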
Wee1 stabilizer: Wee1 degradation inhibitors, primary screen, cell-based, HeLa, Wee1K328M-luciferase, luminescence. HeLa Luc-Wee1K328M stability; 100% = proteasome inhibitor MG132 effect. AID 1321, 2008. hit rate 1.2% among 220,000. reporter increase, % at 5 µM;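 active = activation above the mean of all tested compounds plus 3 SD, set per screening run, cut at about 8.8% in these data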;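 also: cells exposed to compound for 20 h before luminescence read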
Target sequence (P30291 whole entry K328M): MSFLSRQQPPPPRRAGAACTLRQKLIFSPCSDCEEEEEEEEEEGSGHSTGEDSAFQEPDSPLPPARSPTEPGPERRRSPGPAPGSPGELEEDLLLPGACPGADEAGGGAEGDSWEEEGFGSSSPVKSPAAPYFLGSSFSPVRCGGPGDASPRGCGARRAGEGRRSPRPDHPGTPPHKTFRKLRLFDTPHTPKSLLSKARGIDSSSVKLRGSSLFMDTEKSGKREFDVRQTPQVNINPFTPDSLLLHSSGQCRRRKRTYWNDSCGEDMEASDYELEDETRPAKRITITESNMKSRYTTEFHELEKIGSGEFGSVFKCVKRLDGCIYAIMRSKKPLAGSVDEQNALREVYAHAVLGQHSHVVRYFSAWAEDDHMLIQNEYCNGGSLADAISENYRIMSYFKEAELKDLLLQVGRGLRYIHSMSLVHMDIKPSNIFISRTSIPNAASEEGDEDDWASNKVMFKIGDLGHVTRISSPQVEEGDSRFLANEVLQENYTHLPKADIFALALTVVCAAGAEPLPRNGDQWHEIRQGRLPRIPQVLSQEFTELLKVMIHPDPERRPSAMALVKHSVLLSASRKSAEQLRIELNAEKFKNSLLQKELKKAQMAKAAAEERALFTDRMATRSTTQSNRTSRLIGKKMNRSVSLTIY
RanGTP-Impb inh: inhibitors of RanGTP-importin-beta interaction, primary screen, biochemical, FRET, CFP-Ran, YFP-importin-beta, homogeneous. Ran GTPase (GTP-bound) - importin-beta complex. cell-free CFP-Ran/YFP-importin-beta FRET ratio. inhibition, % (test concentration not listed). hit rate 1.1% among 300,000. AID 2216, 2009;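 active = more than half of the replicate wells show a fall in the fluorescence ratio signal beyond about 16%, limit read from the data, passing the limit was not always enough; inconclusive = exactly half of the replicate wells pass the set limit; inactive = fewer than half of replicates pass the limit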
Runt-SMMHC FRET: inhibitors of RUNX1 Runt–CBFb-SMMHC binding, primary screen, biochemical, FRET, Cerulean-Runt, Venus-CBFb-SMMHC, uHTS; Runt-related transcription factor 1 (Homo sapiens) + Core-binding factor subunit beta …; Cerulean-Runt/Venus-CBFb-SMMHC FRET ratio 530/480, 1 h; inhibition, % at 20 µM; hit rate 0.74% among 220,000;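 active = mean inhibition across duplicate retests at 20 µM reaching about 50%, limit read from the data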;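 also: inhibitors lower the FRET ratio by blocking Runt binding to CBFb-SMMHC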
A number is an active result; 0 = inactive; ? = inconclusive; - = no result given; ! = a repeat was not active. Only some compounds are listed: those with a hit (about 2.9% of all), similar ones and a draw of the others.

SMILES	Runt-CBFb FRET	AI-2 QS mod	proKLK7 act	Wee1 stabilizer	RanGTP-Impb inh	Runt-SMMHC FRET
COC(=O)C1=CN(CC2CCCO2)C=C(C(=O)OC)C1c1ccccc1C(F)(F)F (configuration not stated)	106	-	0	0	62	82
COc1cccc(CC(=O)Nc2ccc(S(=O)(=O)Nc3nc(C)cc(C)n3)cc2)c1	0	0	0	0	0	0
CCCCOc1ccccc1C1C(C(=O)OC)=CN(CC)C=C1C(=O)OC	0	0	0	0	107	0
CCOC(=O)/C(=N/Nc1ccccc1)Sc1nnnn1-c1ccc(C)cc1	0	0	0	0	0	0
O=C(Nc1cccc(S(=O)(=O)NCc2ccco2)c1)c1cc(-c2ccc(F)cc2)nc2ccccc12	0	0	0	9.2	0	0
CCc1ccc(C2=NN(CCC(=O)NCc3cccs3)C(=O)CC2)cc1	0	0	0	0	0	0
CSc1nc2ncc3c(n2n1)CC(C)(C)CC3=O	0	0	0	8.9	?	0
CCNC(=O)C1=C(O)c2sccc2N(C)S1(=O)=O	0	0	0	0	76	65
COc1ccccc1NC(=O)N(C)C[C@@H]1OCc2cnnn2CCCC(=O)N([C@H](C)CO)C[C@@H]1C	-	-	0	-	-	-
Nc1ccn([C@@H]2O[C@H](C(=O)N3CCN(C(=O)C(F)(F)F)CC3)[C@@H](O)[C@H]2O)c(=O)n1	-	-	0	-	-	-
COc1cc(/C=C2/C(=O)N(c3ccc([N+](=O)[O-])cc3)N=C2N2CCOCC2)ccc1O	0	0	0	8.9	0	0
C/C(=N/NC(=O)c1ccncc1)c1cc2ccc(O)cc2oc1=O	0	-	0	0	-	63
O=C(O)Cn1c(O)c(C=Nc2ccccc2)sc1=S	0	0	0	0	31!	73
CC(=O)Nc1cccc(NS(=O)(=O)c2cc3c4c(c2)CCN4C(=O)CC3)c1	-	0	0	-	0	-
CCN(CC)C(=O)C1CCCN(C(=O)Nc2ccc3nsnc3c2)C1 (configuration not stated)	0	0	19	0	0	0
COc1ccc(C2=NN(Cc3ccccc3)C3C(=O)NC(=O)C23)cc1 (configuration not stated)	0	0	0	0	0	0
CC(C)NC(=O)C(c1ccc(F)cc1)N(C(=O)CCC(=O)Nc1ccccn1)c1cccc(F)c1 (configuration not stated)	-	0	0	-	0	-
COc1cc(C(=O)OCC(=O)NC2CCCCCC2)ccc1OCC(C)C	-	0	0	-	0	-
CC(C)NC(=O)C1(C)CN(S(C)(=O)=O)CC(=O)N1Cc1cccc(C(F)(F)F)c1 (configuration not stated)	-	-	0	-	-	-
N/C(=N\O)c1ccc(Cl)cc1Cl	0	0	0	0	0	0
OCCn1nc(-c2ccccc2)cc1-c1ccccc1	-	0	0	-	0	-
Cc1ccc(-n2sc3ccccc3c2=O)cc1	0	0	0	0	0	52.5
Cc1cc(C)cc(Nc2ccc(C(=O)O)cc2N)c1	0	0	0	0	0	0
O=C1NN(c2ccccc2)C(=O)C1=Cc1ccccc1O	-	-	0	-	-	-
COC(=O)c1c(NC(=O)C(C)C)sc2c1CCN(Cc1ccccc1)C2	-	0	0	-	54.3	-
SMILES	Runt-CBFb FRET	AI-2 QS mod	proKLK7 act	Wee1 stabilizer	RanGTP-Impb inh	Runt-SMMHC FRET
O=C(CCC(=O)N1CCCCC1)Nc1ccc(Cl)c(Cl)c1	-	-78	0	-	0	-
CC(C)N1CCc2c(sc(NC(=O)CCc3ccccc3)c2C(N)=O)C1	78	0	0	0	130	92
CC(C)N1CCc2c(sc(NC(=O)c3ccc(S(=O)(=O)N(C)CC4CCCO4)cc3)c2C(N)=O)C1 (configuration not stated)	-	0	0	-	72	-
CCOC(=O)N1CCN(C(=O)c2cn(CC)c3ccc(S(=O)(=O)N4CCC(C)CC4)cc3c2=O)CC1	0	0	0	0	0	0
N#CC1=C(N)SC(N)=C(C#N)C1Cc1ccccc1	0	0	0	0	62	0
CNc1cncc(-c2cccc(C(C)=O)c2)n1	-	-	0	-	-	-
O=C(Nc1ccccn1)c1ccc2ccccc2c1O	-	0	0	-	0	-
COC(=O)[C@]1(Cc2ccccc2)NC=C(C(=O)c2ccccc2)[C@@H]1c1cccs1	-	-	0	-	-	-
Cc1c(C)c2cc(Cl)c(O)c(CN3CCCCC3)c2oc1=O	0	0	-	0	?	89
Cc1cn(CCOc2ccc(Cl)cc2)c(=O)[nH]c1=O	-	0	0	-	0	-
COc1cc(/C=C2\SC(=S)N(N3CCOCC3)C2=O)ccc1O	0	0	0	9.0	0	0
Cc1ccc(Oc2coc3cc(OC(=O)c4cccs4)ccc3c2=O)cc1	0	0	45	0	0	0
Nc1cccc2c(=O)c3ccccc3[nH]c12	-	0	0	-	64	-
COC(=O)CCC(=O)Nc1ccc(Br)cc1	0	0	0	0	0	0
O=C(NC1CCCCC1)c1cc2nc(-c3ccco3)cc(C(F)(F)F)n2n1	0	0	-	0	0	0
CC(=O)c1ccc(N=c2scc(C)n2C(C)C)cc1	0	0	0	0	0	0
Cc1c(NC(=S)N/N=C/c2ccc(N(C)C)cc2)c(=O)n(-c2ccccc2)n1C	0	0	0	0	0	62
COc1ccc2[nH]cc(CCNC(=O)C3CCCO3)c2c1 (configuration not stated)	0	0	0	11	0	0
O=S(=O)(Cc1ccccc1)N1CCN(c2ccccc2)CC1	-	0	0	0	59	0
COc1ccccc1NC1=CC(=O)CC(c2ccccc2)C1 (configuration not stated)	0	0	0	0	55	0
CSc1ccc(CN(C)CC(=O)Nc2cccc(Br)c2)cc1	0	0	0	0	0	0
COCCN(C(=O)COC(=O)c1ccccc1NCc1ccco1)c1c(N)n(Cc2ccccc2)c(=O)[nH]c1=O	-	0	0	-	0	-
COc1cccc(CN2CCN(Cc3nc4c(s3)CCCC4)CC2CCO)c1 (configuration not stated)	0	0	0	10	0	0
O=C(c1ccc(C(F)(F)F)cc1)C1CCCN(C(=O)CN2C(=O)CSC2=O)C1 (configuration not stated)	0	0	0	9.8	0	0
CCS(=O)(=O)C1=NN2C(=N)/C(=C\c3ccc(SCc4ccco4)o3)C(=O)N=C2S1	0	0	0	0	?	0

Assay outcomes deposited in PubChem by several laboratories.
